Data published in paper PMC9097201 (ACS Omega, 2022).
Where a SMILES comes first, the peptide text is derived from it. [ ]: non-standard residue; d: D form. Nle = CCCC[C@H](N)C(=O)O; Dab = NCC[C@H](N)C(=O)O

Tests used:
[1] = tested on: trypsin, chymotrypsin, and proteinase K; assay: Proteolytic stability assay; format: in vitro ADME; conditions: reaction mixture post-incubation with enzyme cocktail, ESI-MS positive mode
Method in brief: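 Test compound (10 mM) was incubated with a 1:1:1 trypsin/chymotrypsin/proteinase K mixture (0.3 mg/mL) at 37 °C for 0–6 h. Enzymes were inactivated with an equal volume of acetonitrile containing 1% TFA for 15 min at 4 °C. The post-incubation reaction mixture was analysed by ESI-MS for intact peptide.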

[2] = tested on: human embryonic lungs (L132) cell lines; assay: Cell viability; format: cell-based; conditions: L132 cells, 100 μM peptide, 4 h, absorbance 570 nm, triplicate

## CCCC[C@H](NC(=O)[C@H](CCN)NC(=O)[C@H](CCN)NC(=O)[C@H](CCCC)NC(=O)[C@H](Cc1c[nH]c2ccccc12)NC(=O)[C@H](CCN)NC(=O)[C@@H](N)CCCC)C(N)=O [P36, Nle-Dab-Trp-Nle-Dab-Dab-Nle-CONH2] (H-[Nle][Dab]W[Nle][Dab][Dab][Nle]-NH2)
[1]
  chemical integrity after protease incubation (ESI-MS): contained only intact P36
[2]
  cell viability (MTT): ~90%
